Test results: article PMC7489285 (Molecular cancer therapeutics, 2012)

Assays:
231-BR brain metastases = test: experimental brain metastasis model; format: in vivo, mouse
231-BR primary tumors = test: breast primary tumor model; format: in vivo, mouse
[1] = system: experimental brain metastases; settings: 2 experimental brain metastasis models, radiolabeled drug; cited from earlier work
[2] = system: intracerebrally implanted MDA-MB-435, Lu7187 and Lu7466 tumor cells; settings: cited from earlier work; for growth of intracerebrally implanted tumor cells: MDA-MB-435, Lu7187 and Lu7466 cells
231-BR cells = test: MTT in vitro cytotoxicity assay; format: cell-based; settings: Homo sapiens, 72 h, read-out: IC50 values and maximal toxicity
Outline: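 231-BR cells seeded at 2,000/well 24 h before compound addition. Ethanol drug stocks were serially diluted into culture medium and added to triplicate wells, then cultured 72 h. Viable cells were read by MTT, normalized to drug-free viable cells at endpoint. At least 3 independent experiments.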

neuronal tubulin = test: fluorescence-enhanced tubulin polymerization assay; format: biochemical; settings: ratio of tubulin polymerization ED50 values
[3] = system: breast cancer brain metastases; settings: phase II, cited from earlier work
[4] = system: breast cancer brain metastases; settings: phase II, cited from earlier work; remark: listed apart in the source
[5] = mice, favorable half-life; cited from earlier work

Compound: CC(=O)O[C@H]1C(=O)[C@@]2(C)[C@H]([C@H](OC(=O)c3ccccc3)[C@]3(O)C[C@H](OC(=O)[C@H](O)[C@@H](NC(=O)c4ccccc4)c4ccccc4)C(C)=C1C3(C)C)[C@]1(OC(C)=O)CO[C@@H]1C[C@@H]2O [Paclitaxel]
- prevention of brain metastatic colonization (231-BR brain metastases; 18 mg/kg ×3, early or late, all points not significant): ineffective
- Ki67-positive 231-BR cells in brain metastases (proliferation), mean (231-BR brain metastases; day 28, 48 hours after final late 18 mg/kg treatment, vehicle 56.0% ± 2.22%): 54.4% ± 1.91%
- amount of acetylated tubulin-α in primary tumors (231-BR primary tumors; 18 mg/kg i.v. every 4 days ×3, immunofluorescence): increase
- estimated tumor growth rate (slope) of log10 tumor volume (231-BR primary tumors; 18 mg/kg i.v. every 4 days ×3 from day 37, days 41 to 48): −0.0450 ± 0.00743
- experimental lesions with sufficient uptake to show a cytotoxic response [1]: 10%
- growth of intracerebrally implanted tumor cells [2]: nonsignificant effects
- IC50 (231-BR cells): < 10 nM

Compound: CC(=O)O[C@@]12CO[C@@H]1C[C@H](O)[C@@]1(C)C(=O)[C@H](O)C3=C(C)[C@@H](OC(=O)[C@H](O)[C@@H](NC(=O)OC(C)(C)C)c4ccccc4)C[C@@](O)([C@@H](OC(=O)c4ccccc4)[C@H]21)C3(C)C [Docetaxel]
- ED50 compound/ ED50 paclitaxel (neuronal tubulin): 1.07
- IC50 (231-BR cells): < 10 nM

Compound: C=CC[C@H]1C(=O)C(C)(C)[C@@H](O)CC(=O)O[C@H](c2ccc3sc(C)nc3c2)C[C@@H]2O[C@]2(C)CCC[C@H](C)[C@@H]1O [Sagopilone]
- patients achieving partial responses ([3]; progressive brain metastases after whole brain radiation therapy, two patients): 13.3%
- median progression-free survival [3]: 1.4 months
- overall survival [3]: 5.3 months
- growth of intracerebrally implanted tumor cells [2]: reduced the growth
- weight loss [2]: 6%
- BBB penetration ([2]; mice, favorable AUC and half-life): crossed the BBB

Compound: C/C(=C\c1csc(C)n1)[C@@H]1C[C@@H]2O[C@]2(C)CCC[C@H](C)[C@H](O)[C@@H](C)C(=O)C(C)(C)[C@@H](O)CC(=O)N1 [ixabepilone]
- toxicity of initial doses (231-BR brain metastases; mice, initial 2 doses of 5 mg/kg): significant toxicity
- IC50 (231-BR cells): < 10 nM

Compound: C/C(=C\c1csc(C)n1)[C@@H]1C[C@@H]2O[C@]2(C)CCC[C@H](C)[C@H](O)[C@@H](C)C(=O)C(C)(C)[C@@H](O)CC(=O)O1 [patupilone]
- partial responses, patients ([4]; 6 of 31): 19%
- stable disease, patients ([4]; 9 of 31): 29%
- incidence of peripheral neuropathy [4]: 27%
- brain distribution [5]: Significant brain distribution
